# Assay results of several laboratories.
# Compare with care: the assays were run in different laboratories.
# CDK18 with cyclin Y: Cyclin-dependent kinase 18, with cyclin Y (CDK18, Homo sapiens, UniProt Q07002)
# CDK18: Cyclin-dependent kinase 18 (CDK18, Homo sapiens, UniProt Q07002)
Compound,target,assay,setting,measurement,result
CC(C)S(=O)(=O)c1ccc2nccc(Nc3ccc4sc(C5CCCC5)nc4c3)c2c1,CDK18 with cyclin Y,"enzyme activity, inhibitor",1 µM,activity vs control,104%
COc1ccc2[nH]c3c4[nH]c5ccc(OC)cc5c4c4c(c3c2c1)C(=O)NC4=O,CDK18,binding,1 µM,remaining binding,80%
C=CC(=O)N1CCC[C@@H](n2nc(-c3ccc(Oc4ccccc4)cc3)c3c(N)ncnc32)C1,CDK18,"enzyme activity, inhibitor",1 µM,inhibition,3%
CCCCC(=O)Nc1ccc(-c2ccc3ncn(CCC)c(=O)c3c2)cn1,CDK18,"binding, competition with immobilised ligand",0.5 µM,remaining binding,100%
C1=C/COCc2cc(ccc2OCCN2CCCC2)Nc2nccc(n2)-c2cccc(c2)COC/1,CDK18,binding,0.1 µM,remaining binding,92%
C=CC(=O)N1CCC([C@@H]2CCNc3c(C(N)=O)c(-c4ccc(Oc5ccccc5)cc4)nn32)CC1,CDK18,"enzyme activity, inhibitor",1 µM,inhibition,9%
Cc1ccc(NC(=O)c2ccnc(C(F)(F)F)c2)cc1-c1cc(OCCO)nc(N2CCOCC2)c1,CDK18,binding,1 µM,remaining binding,100%
COc1ccc2oc(-c3ccc4nc(N)oc4c3)c/c(=N\c3ccccc3NC(=O)CCN)c2c1,CDK18 with cyclin Y,binding,1 µM,remaining binding,108%
